EC50 data for three compounds are collected here from ChEMBL document CHEMBL1150226, “Cytotoxic constituents from leaves of Aglaia elliptifolia” (2001).

Values after ≈ are worked out from the molar mass of the structure shown. Bounds are passed on as bounds.

What all share (format): functional
Common to all, as to conditions: read-out: ED50 (the source's name)

Test [1] relates to HT-29. Put plainly: Cytotoxicity against human HT-29 cells. An outline of the steps:
(§1)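 Cell lines obtained from the American Type Culture Collection; the assay protocol itself is given only by reference to earlier work.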

Test [2] deals with HL-60. Kind of test: Cytotoxicity against human HL60 cells. An outline of the steps:
as §1

Test [3] has as its system A549. Put plainly: Cytotoxicity against human A549 cells. An outline of the steps: as §1
Test [4] has as its system P388. Kind of test: Cytotoxicity against mouse P388 cells. An outline of the steps: (§2)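 KB and P-388 cells supplied by an academic laboratory (University of Illinois at Chicago); the assay protocol itself is given only by reference to earlier work.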
The test system of test [5] is KB. Put plainly: Cytotoxicity against human KB cells. The essentials: as §2

As to `COc1ccc([C@@]23Oc4cc(OC)cc(OC)c4[C@]2(O)[C@H](O)[C@H](C(=O)O)[C@H]3c2ccccc2)cc1` [ROCAGLOIC ACID], the EC50 in test [1] worked out at 0.00084 µg/mL (≈ 0.00176 µM); in test [2], 0.00084 µg/mL (≈ 0.00176 µM); in test [3], 0.00074 µg/mL (≈ 0.00155 µM); in test [4] it was 0.0012 µg/mL (≈ 0.00251 µM); in test [5] it was 0.0023 µg/mL (≈ 0.00481 µM).

On to `C/C=C(\C)C(=O)NC(CCCO)NC(=O)/C=C/c1ccccc1` (stereo not given), for which the EC50 in test [1] is above 50 µg/mL; in test [2], 32.1 µg/mL (≈ 101 µM); in test [3] it was above 50 µg/mL; in test [4], 3.62 µg/mL (≈ 11.4 µM); in test [5], above 50 µg/mL.

Consider `C/C=C(\C)C(=O)N[C@@H]1CCCN1C(=O)[C@@H]1[C@@H](c2ccccc2)[C@]2(c3ccc(OC)cc3)Oc3cc(OC)cc(OC)c3[C@@]1(O)[C@@H]2O` [ELLIPTIFOLINE], for which the EC50 was above 50 µg/mL in test [1]; above 50 µg/mL in test [2]; 18.9 µg/mL (≈ 30.1 µM) in test [3]; 3.41 µg/mL (≈ 5.42 µM) in test [4]; above 50 µg/mL in test [5].
